Test results published in ChEMBL document CHEMBL1140412, “F-18 stilbenes as PET imaging agents for detecting beta-amyloid plaques in the brain” (J Med Chem, 2005).

Legend:
[1] = biological target: Amyloid-beta precursor protein (Homo sapiens, UniProt P05067); assay: Inhibition constant for I-125-IMPY binding to amyloid plaques in Alzheimers disease brain homogenates; format: tissue-based
Summary of the method: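 Competition binding in pooled postmortem AD cortical homogenates (dissected gray/white matter, ~100 mg wet tissue/ml PBS pH 7.4; 20-50 μg per tube). [¹²⁵I]IMPY at 0.04-0.06 nM; inhibitors 10^-5-10^-10 M in PBS with 0.1% BSA. Nonspecific binding with 600 nM IMPY. Incubated 2 hr at 37°C, GF/B filtration, PBS washes, gamma counting. Ki from nonlinear regression.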

[2] = Biodistribution in ICR mouse liver 30 min. after iv injection of [18F]-compound in 0.1% bovine serum albumin solution, n = 3; format: ADME, organism-based; details: in vivo, 0.5 h
Summary of the method: (§1)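 Male ICR mice (22-25 g) under isoflurane anesthesia received 0.15 mL of 0.1% BSA solution containing 5-10 μCi [¹⁸F]tracer by tail-vein injection; n = 3 per time point. Killed by cervical dislocation, organs removed, weighed and gamma-counted. %dose/g derived from sample counts vs. diluted initial dose; blood total activity assumed as 7% of body weight. Mean ± SD.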

[3] = Biodistribution in ICR mouse brain 2 min. after iv injection of [18F]-compound in 0.1% bovine serum albumin solution, n = 3; format: ADME, organism-based; details: in vivo; summary of the method: as §1
[4] = Biodistribution in ICR mouse blood 30 min. after iv injection of [18F]-compound in 0.1% bovine serum albumin solution, n = 3; format: ADME, organism-based; details: in vivo, 0.5 h; summary of the method: as §1
[5] = Biodistribution in ICR mouse spleen 2 hr after iv injection of [18F]-compound in 0.1% bovine serum albumin solution, n = 3; format: ADME, organism-based; details: in vivo; summary of the method: as §1
[6] = Biodistribution in ICR mouse spleen 30 min. after iv injection of [18F]-compound in 0.1% bovine serum albumin solution, n = 3; format: ADME, organism-based; details: in vivo, 0.5 h; summary of the method: as §1
[7] = Biodistribution in ICR mouse bone 30 min. after iv injection of [18F]-compound in 0.1% bovine serum albumin solution, n = 3; format: ADME, organism-based, Bone element; details: in vivo, 0.5 h; summary of the method: as §1
[8] = Biodistribution in ICR mouse lung 2 hr after iv injection of [18F]-compound in 0.1% bovine serum albumin solution, n = 3; format: ADME, organism-based; details: in vivo; summary of the method: as §1
[9] = Biodistribution in ICR mouse blood 1 hr after iv injection of [18F]-compound in 0.1% bovine serum albumin solution, n = 3; format: ADME, organism-based; details: in vivo; summary of the method: as §1
[10] = Biodistribution in ICR mouse spleen 2 min. after iv injection of [18F]-compound in 0.1% bovine serum albumin solution, n = 3; format: ADME, organism-based; details: in vivo; summary of the method: as §1
[11] = Biodistribution in ICR mouse bone 1 hr after iv injection of [18F]-compound in 0.1% bovine serum albumin solution, n = 3; format: ADME, organism-based, Bone element; details: in vivo; summary of the method: as §1
[12] = Biodistribution in ICR mouse skin 30 min. after iv injection of [18F]-compound in 0.1% bovine serum albumin solution, n = 3; format: ADME, organism-based, Zone of skin; details: in vivo, 0.5 h; summary of the method: as §1
[13] = Biodistribution in ICR mouse kidney 2 min. after iv injection of [18F]-compound in 0.1% bovine serum albumin solution, n = 3; format: ADME, organism-based; details: in vivo; summary of the method: as §1
[14] = Biodistribution in ICR mouse kidney 1 hr after iv injection of [18F]-compound in 0.1% bovine serum albumin solution, n = 3; format: ADME, organism-based; details: in vivo; summary of the method: as §1
[15] = Biodistribution in ICR mouse bone 2 hr after iv injection of [18F]-compound in 0.1% bovine serum albumin solution, n = 3; format: ADME, organism-based, Bone element; details: in vivo; summary of the method: as §1
[16] = Biodistribution in ICR mouse heart 2 min. after iv injection of [18F]-compound in 0.1% bovine serum albumin solution, n = 3; format: ADME, organism-based; details: in vivo; summary of the method: as §1
[17] = Biodistribution in ICR mouse bone 2 min. after iv injection of [18F]-compound in 0.1% bovine serum albumin solution, n = 3; format: ADME, organism-based, Bone element; details: in vivo; summary of the method: as §1
[18] = Biodistribution in ICR mouse kidney 2 hr after iv injection of [18F]-compound in 0.1% bovine serum albumin solution, n = 3; format: ADME, organism-based; details: in vivo; summary of the method: as §1
[19] = Biodistribution in ICR mouse lung 2 min. after iv injection of [18F]-compound in 0.1% bovine serum albumin solution, n = 3; format: ADME, organism-based; details: in vivo; summary of the method: as §1
[20] = Biodistribution in ICR mouse muscle 2 hr after iv injection of [18F]-compound in 0.1% bovine serum albumin solution, n = 3; format: ADME, organism-based, Muscle tissue; details: in vivo; summary of the method: as §1
[21] = Biodistribution in ICR mouse skin 2 min. after iv injection of [18F]-compound in 0.1% bovine serum albumin solution, n = 3; format: ADME, organism-based, Zone of skin; details: in vivo; summary of the method: as §1
[22] = Biodistribution in ICR mouse lung 1 hr after iv injection of [18F]-compound in 0.1% bovine serum albumin solution, n = 3; format: ADME, organism-based; details: in vivo; summary of the method: as §1
[23] = Biodistribution in ICR mouse skin 1 hr after iv injection of [18F]-compound in 0.1% bovine serum albumin solution, n = 3; format: ADME, organism-based, Zone of skin; details: in vivo; summary of the method: as §1
[24] = Biodistribution in ICR mouse heart 1 hr after iv injection of [18F]-compound in 0.1% bovine serum albumin solution, n = 3; format: ADME, organism-based; details: in vivo; summary of the method: as §1
[25] = Biodistribution in ICR mouse liver 2 hr after iv injection of [18F]-compound in 0.1% bovine serum albumin solution, n = 3; format: ADME, organism-based; details: in vivo; summary of the method: as §1
[26] = Biodistribution in ICR mouse skin 2 hr after iv injection of [18F]-compound in 0.1% bovine serum albumin solution, n = 3; format: ADME, organism-based, Zone of skin; details: in vivo; summary of the method: as §1
[27] = Biodistribution in ICR mouse blood 2 hr after iv injection of [18F]-compound in 0.1% bovine serum albumin solution, n = 3; format: ADME, organism-based; details: in vivo; summary of the method: as §1
[28] = Biodistribution in ICR mouse liver 2 min. after iv injection of [18F]-compound in 0.1% bovine serum albumin solution, n = 3; format: ADME, organism-based; details: in vivo; summary of the method: as §1
[29] = Biodistribution in ICR mouse heart 30 min. after iv injection of [18F]-compound in 0.1% bovine serum albumin solution, n = 3; format: ADME, organism-based; details: in vivo, 0.5 h; summary of the method: as §1
[30] = Biodistribution in ICR mouse muscle 30 min. after iv injection of [18F]-compound in 0.1% bovine serum albumin solution, n = 3; format: ADME, organism-based, Muscle tissue; details: in vivo, 0.5 h; summary of the method: as §1
[31] = Biodistribution in ICR mouse muscle 2 min. after iv injection of [18F]-compound in 0.1% bovine serum albumin solution, n = 3; format: ADME, organism-based, Muscle tissue; details: in vivo; summary of the method: as §1
[32] = Biodistribution in ICR mouse kidney 30 min. after iv injection of [18F]-compound in 0.1% bovine serum albumin solution, n = 3; format: ADME, organism-based; details: in vivo, 0.5 h; summary of the method: as §1
[33] = Biodistribution in ICR mouse lung 30 min. after iv injection of [18F]-compound in 0.1% bovine serum albumin solution, n = 3; format: ADME, organism-based; details: in vivo, 0.5 h; summary of the method: as §1
[34] = Biodistribution in ICR mouse brain 1 hr after iv injection of [18F]-compound in 0.1% bovine serum albumin solution, n = 3; format: ADME, organism-based; details: in vivo; summary of the method: as §1
[35] = Biodistribution in ICR mouse brain 2 hr after iv injection of [18F]-compound in 0.1% bovine serum albumin solution, n = 3; format: ADME, organism-based; details: in vivo; summary of the method: as §1
[36] = Biodistribution in ICR mouse muscle 1 hr after iv injection of [18F]-compound in 0.1% bovine serum albumin solution, n = 3; format: ADME, organism-based, Muscle tissue; details: in vivo; summary of the method: as §1
[37] = Biodistribution in ICR mouse heart 2 hr after iv injection of [18F]-compound in 0.1% bovine serum albumin solution, n = 3; format: ADME, organism-based; details: in vivo; summary of the method: as §1
[38] = Biodistribution in ICR mouse spleen 1 hr after iv injection of [18F]-compound in 0.1% bovine serum albumin solution, n = 3; format: ADME, organism-based; details: in vivo; summary of the method: as §1
[39] = Biodistribution in ICR mouse brain 30 min. after iv injection of [18F]-compound in 0.1% bovine serum albumin solution, n = 3; format: ADME, organism-based; details: in vivo, 0.5 h; summary of the method: as §1
[40] = Biodistribution in ICR mouse liver 1 hr after iv injection of [18F]-compound in 0.1% bovine serum albumin solution, n = 3; format: ADME, organism-based; details: in vivo; summary of the method: as §1
[41] = Biodistribution in ICR mouse blood 2 min. after iv injection of [18F]-compound in 0.1% bovine serum albumin solution, n = 3; format: ADME, organism-based; details: in vivo; summary of the method: as §1

Chain of Amyloid-beta precursor protein (P05067 whole entry): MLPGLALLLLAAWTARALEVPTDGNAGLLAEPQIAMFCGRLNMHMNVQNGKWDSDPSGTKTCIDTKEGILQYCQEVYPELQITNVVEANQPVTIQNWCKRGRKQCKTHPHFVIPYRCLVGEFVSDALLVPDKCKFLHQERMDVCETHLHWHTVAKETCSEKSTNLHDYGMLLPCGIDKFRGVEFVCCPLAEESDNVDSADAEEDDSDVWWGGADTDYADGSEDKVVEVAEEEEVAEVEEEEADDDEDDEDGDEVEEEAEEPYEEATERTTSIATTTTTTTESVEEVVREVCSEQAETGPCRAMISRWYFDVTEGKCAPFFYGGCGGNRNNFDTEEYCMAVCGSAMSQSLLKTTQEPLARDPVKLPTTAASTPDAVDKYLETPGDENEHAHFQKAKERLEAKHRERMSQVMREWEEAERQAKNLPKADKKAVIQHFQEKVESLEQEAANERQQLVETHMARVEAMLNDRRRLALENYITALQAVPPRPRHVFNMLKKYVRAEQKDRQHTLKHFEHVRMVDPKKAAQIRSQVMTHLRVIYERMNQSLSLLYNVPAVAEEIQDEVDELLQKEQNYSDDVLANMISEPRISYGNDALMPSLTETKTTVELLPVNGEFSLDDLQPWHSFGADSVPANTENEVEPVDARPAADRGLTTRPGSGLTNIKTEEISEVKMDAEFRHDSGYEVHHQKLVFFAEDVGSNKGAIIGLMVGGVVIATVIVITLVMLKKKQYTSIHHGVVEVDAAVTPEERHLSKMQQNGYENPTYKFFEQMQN

CN(C)c1ccc(/C=C/c2ccc(O)cc2)cc1
Ki [1]: 0.0011 µM

CNc1ccc(/C=C/c2ccc(OCC(CO)C[18F])cc2)cc1 (stereo not given)
Biodistribution [2]: 19.6 %Dose/g | Biodistribution [3]: 9.75 %Dose/g | Biodistribution [4]: 2.47 %Dose/g | Biodistribution [5]: 1.22 %Dose/g | Ki [1]: 0.005 µM | Biodistribution [6]: 2.41 %Dose/g | Biodistribution [7]: 2.13 %Dose/g | Biodistribution [8]: 4.15 %Dose/g | Biodistribution [9]: 1.82 %Dose/g | Biodistribution [10]: 5.01 %Dose/g | Biodistribution [11]: 5.3 %Dose/g | Biodistribution [12]: 1.49 %Dose/g | Biodistribution [13]: 11.7 %Dose/g | Biodistribution [14]: 3.06 %Dose/g | Biodistribution [15]: 7.76 %Dose/g | Biodistribution [16]: 7.49 %Dose/g | Biodistribution [17]: 1.53 %Dose/g | Biodistribution [18]: 1.5 %Dose/g | Biodistribution [19]: 26.13 %Dose/g | Biodistribution [20]: 0.41 %Dose/g | Biodistribution [21]: 0.92 %Dose/g | Biodistribution [22]: 7.51 %Dose/g | Biodistribution [23]: 1.22 %Dose/g | Biodistribution [24]: 1.54 %Dose/g | Biodistribution [25]: 8.14 %Dose/g | Biodistribution [26]: 0.57 %Dose/g | Biodistribution [27]: 0.78 %Dose/g | Biodistribution [28]: 20.61 %Dose/g | Biodistribution [29]: 2.06 %Dose/g | Biodistribution [30]: 1.31 %Dose/g | Biodistribution [31]: 0.74 %Dose/g | Biodistribution [32]: 4.13 %Dose/g | Biodistribution [33]: 8.9 %Dose/g | Biodistribution [34]: 0.72 %Dose/g | Biodistribution [35]: 0.31 %Dose/g | Biodistribution [36]: 0.85 %Dose/g | Biodistribution [37]: 0.65 %Dose/g | Biodistribution [38]: 1.37 %Dose/g | Biodistribution [39]: 1.7 %Dose/g | Biodistribution [40]: 14.58 %Dose/g | Biodistribution [41]: 2.6 %Dose/g

CN(C)c1ccc(/C=C/c2ccc(OCC(CO)Cc3ccc(Br)cc3)cc2)cc1 (stereo not given)
Ki [1]: 0.08 µM

Cc1ccc(S(=O)(=O)OCC(CO)COc2ccc(/C=C/c3ccc(N(C)C)cc3)cc2)cc1 (stereo not given)
Ki [1]: 0.15 µM

CN(C)c1ccc(/C=C/c2ccc(OCC(CO)CO)cc2)cc1
Ki [1]: 0.038 µM
